Experimental data from ChEMBL document CHEMBL1914438, “Synthesis and biological activity of novel N-cycloalkyl-(cycloalkylaryl)-2-[(3-R-2-oxo-2H-[1,2,4]triazino[2,3-c]quinazoline-6-yl)thio]acetamides” (2011).

Key:
Type in all cases: functional
[1] = Cytotoxicity against human Hs 578T cells assessed as cell growth at 10^-5 M after 48 hrs by SRB assay; conditions: read-out: Activity
How it was run: (§1)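 NCI 60-cell-line one-dose primary screen: cells inoculated and preincubated 24–48 h, then test agent added at a single 10^-5 M concentration for a further 48 h. Endpoint is sulforhodamine B protein staining read spectrophotometrically. Reported as percent growth relative to untreated control cells.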

MDA-MB-468 [2] = assay: Cytotoxicity against human MDA-MB-468 cells assessed as cell growth at 10^-5 M after 48 hrs by SRB assay; conditions: MDA-MB-468, 48 h, read-out: Activity; how it was run: as §1
CCRF-CEM = assay: Growth inhibition of human CCRF-CEM cells after 48 hrs by SRB assay
How it was run: (§2)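 NCI panel of about 60 human tumor lines, 48 h continuous exposure at five 10-fold dilutions from 10^-4 to 10^-8 M. SRB protein staining was read as absorbance at time zero, in untreated controls and at each concentration. GI50 is the concentration giving 50% lower net protein increase than controls. TGI is where Ti = Tz, and LC50 is 50% protein loss versus start.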

MOLT-4 [3] = assay: Growth inhibition of human MOLT4 cells after 48 hrs by SRB assay; conditions: MOLT-4, 48 h; how it was run: as §2
SR = assay: Growth inhibition of human SR cells after 48 hrs by SRB assay
How it was run: (§3)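 NCI 60-cell-line human tumor panel. Cells were inoculated and preincubated for 24–48 h, then exposed continuously to compound for 48 h. Primary screen used a single 10^-5 M concentration. Growth was measured by sulforhodamine B protein staining, read spectrophotometrically, and reported as percent growth versus untreated controls. Selected compounds were also run at five 10-fold dilutions (10^-4 to 10^-8 M) to derive GI50 from time-zero-corrected absorbances.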

HOP-92 [4] = assay: Growth inhibition of human HOP92 cells after 48 hrs by SRB assay; conditions: HOP-92, 48 h; how it was run: as §2
SNB-75 [5] = assay: Growth inhibition of human SNB75 cells after 48 hrs by SRB assay; conditions: SNB-75, 48 h; how it was run: as §3
UACC-62 = assay: Growth inhibition of human UACC62 cells after 48 hrs by SRB assay; conditions: UACC-62, 48 h; how it was run: as §3
PC-3 = assay: Growth inhibition of human PC3 cells after 48 hrs by SRB assay; conditions: PC-3, 48 h; how it was run: as §2
T47D = assay: Growth inhibition of human T47D cells after 48 hrs by SRB assay; how it was run: as §3
MDA-MB-468 [6] = assay: Growth inhibition of human MDA-MB-468 cells after 48 hrs by SRB assay; conditions: MDA-MB-468, 48 h; how it was run: as §2
[7] = system: Photobacterium leiognathi; assay: Antibacterial activity against Photobacterium leiognathi Sh1 assessed as inhibition of bacterial luminescence at 0.1 mg/mL after 10 mins by bioluminometry-based chronic action test; parameters: scale not given: the % may be the effect or the level left; conditions: in the assay text read “after 16 to 18 hrs” for “after 10 mins”
How it was run: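 Chronic (growth plus luminescence) test with P. leiognathi Sh1 at 10^5 cells/mL in chloride solution, compounds added in DMSO. After 10 min at 25 °C, growth medium added at 1:50 and the mix incubated 16–18 h at 30 °C. Luminescence then measured by bioluminometer as % of untreated control. Tetracycline reference.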

Escherichia coli = assay: Antibacterial activity against Escherichia coli assessed as zone of inhibition at 0.5 mg/mL after 24 hrs by stiff-plate agar-diffusion method; conditions: read-out: DIZ
Staphylococcus aureus [8] = assay: Antibacterial activity against Staphylococcus aureus assessed as zone of inhibition at 0.5 mg/mL after 24 hrs by stiff-plate agar-diffusion method; conditions: read-out: DIZ
Staphylococcus aureus [9] = assay: Antibacterial activity against Staphylococcus aureus assessed as zone of inhibition at 0.1 mg/mL after 24 hrs by stiff-plate agar-diffusion method; conditions: read-out: DIZ
Yamadazyma tenuis = assay: Antifungal activity against Candida tenuis assessed as zone of inhibition at 0.5 mg/mL after 48 to 72 hrs by stiff-plate agar-diffusion method; conditions: read-out: DIZ
Aspergillus niger = assay: Antifungal activity against Aspergillus niger assessed as zone of inhibition at 0.1 mg/mL after 48 to 72 hrs by stiff-plate agar-diffusion method; conditions: read-out: DIZ
SNB-75 [10] = assay: Cytotoxicity against human SNB75 cells assessed as cell growth at 10^-5 M after 48 hrs by SRB assay; conditions: SNB-75, 48 h, read-out: Activity
How it was run: (§4)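 NCI human tumor cell line panel from nine cancer types. Each line was inoculated and preincubated 24–48 h, then exposed to a single concentration (10^-5 M) for 48 h. Growth was read by sulforhodamine B protein staining, measured spectrophotometrically. Value reported as percent growth of treated cells relative to untreated controls.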

M14 = assay: Cytotoxicity against human M14 cells assessed as cell growth at 10^-5 M after 48 hrs by SRB assay; conditions: M14, 48 h, read-out: Activity; how it was run: as §1
UACC-257 = assay: Cytotoxicity against human UACC257 cells assessed as cell growth at 10^-5 M after 48 hrs by SRB assay; conditions: UACC-257, 48 h, read-out: Activity; how it was run: as §4
MOLT-4 [11] = assay: Cytotoxicity against human MOLT4 cells assessed as cell growth at 10^-5 M after 48 hrs by SRB assay; conditions: MOLT-4, 48 h, read-out: Activity; how it was run: as §4
NCI-H522 = assay: Cytotoxicity against human NCI-H522 cells assessed as cell growth at 10^-5 M after 48 hrs by SRB assay; conditions: NCI-H522, 48 h, read-out: Activity; how it was run: as §4
HOP-92 [12] = assay: Cytotoxicity against human HOP92 cells assessed as cell growth at 10^-5 M after 48 hrs by SRB assay; conditions: HOP-92, 48 h, read-out: Activity; how it was run: as §1
HCT-116 = assay: Cytotoxicity against human HCT116 cells assessed as cell growth at 10^-5 M after 48 hrs by SRB assay; conditions: HCT-116, 48 h, read-out: Activity; how it was run: as §1
OVCAR-3 = assay: Cytotoxicity against human OVCAR3 cells assessed as cell growth at 10^-5 M after 48 hrs by SRB assay; conditions: OVCAR-3, 48 h, read-out: Activity; how it was run: as §4
HOP-62 = assay: Cytotoxicity against human HOP62 cells assessed as cell growth at 10^-5 M after 48 hrs by SRB assay; conditions: HOP-62, 48 h, read-out: Activity; how it was run: as §1
HCT-15 = assay: Cytotoxicity against human HCT15 cells assessed as cell growth at 10^-5 M after 48 hrs by SRB assay; conditions: HCT-15, 48 h, read-out: Activity; how it was run: as §1
SW-620 = assay: Cytotoxicity against human SW620 cells assessed as cell growth at 10^-5 M after 48 hrs by SRB assay; conditions: SW-620, 48 h, read-out: Activity; how it was run: as §4
[13] = read-out: pLC50 (the source's name) (converted)

CCC1C2CCC(C2)C1NC(=O)CSc1nc2ccccc2c2nc(=O)c(-c3ccc(OC)cc3)nn12 (stereo unspecified) gave a growth at 10 µM [1] of -9.67%, a growth at 10 µM (MDA-MB-468 [2]) of -59.5% and a GI50 (CCRF-CEM) of 2 µM. For the same compound, the CC50 (CCRF-CEM; [13]) was > 50.1 µM, the TGI (CCRF-CEM; read-out: pTGI) was > 50.1 µM and the GI50 (MOLT-4 [3]) was 1.62 µM. For the same compound, the CC50 (MOLT-4 [3]; [13]) was > 50.1 µM, the TGI (MOLT-4 [3]; read-out: pTGI) was > 50.1 µM and the GI50 (SR) was 1.35 µM. For the same compound, the CC50 (SR; [13]) was > 50.1 µM, the TGI (SR; read-out: pTGI (converted)) was 7.41 µM and the GI50 (HOP-92 [4]) was 0.977 µM. For the same compound, the CC50 (HOP-92 [4]; [13]) was 25.7 µM, the TGI (HOP-92 [4]; read-out: pTGI (converted)) was 3.98 µM and the GI50 (SNB-75 [5]) was 3.09 µM. It also gave a CC50 (SNB-75 [5]; [13]) of 30.9 µM, a TGI (SNB-75 [5]; read-out: pTGI (converted)) of 11.5 µM and a GI50 (UACC-62) of 3.55 µM. For the same compound, the CC50 (UACC-62; [13]) was > 50.1 µM, the TGI (UACC-62; read-out: pTGI (converted)) was 26.3 µM and the GI50 (PC-3) was 2.82 µM. For the same compound, the CC50 (PC-3; [13]) was > 50.1 µM, the TGI (PC-3; read-out: pTGI (converted)) was 24.5 µM and the GI50 (T47D) was 3.72 µM. For the same compound, the CC50 (T47D; [13]) was > 50.1 µM, the TGI (T47D; read-out: pTGI) was > 50.1 µM and the GI50 (MDA-MB-468 [6]) was 1.35 µM. The CC50 (MDA-MB-468 [6]; [13]) was 30.2 µM, the TGI (MDA-MB-468 [6]; read-out: pTGI (converted)) was 3.98 µM and the Activity [7] was 144%. It also gave a zone of inhibition at 500 µg/mL (Escherichia coli) of 0 mm, a zone of inhibition at 500 µg/mL (Staphylococcus aureus [8]) of 0 mm and a zone of inhibition at 100 µg/mL (Staphylococcus aureus [9]) of 0 mm. For the same compound, the zone of inhibition at 500 µg/mL (Yamadazyma tenuis) was 0 mm, the zone of inhibition at 100 µg/mL (Aspergillus niger) was 0 mm and the growth at 10 µM (SNB-75 [10]) was 4.94%. It also gave a growth at 10 µM (M14) of 44.2%, a growth at 10 µM (UACC-257) of 55.6% and a growth at 10 µM (MOLT-4 [11]) of 11.4%. For the same compound, the growth at 10 µM (NCI-H522) was -49.9%, the growth at 10 µM (HOP-92 [12]) was 57% and the growth at 10 µM (HCT-116) was 64.3%. For the same compound, the growth at 10 µM (OVCAR-3) was -69.7%, the growth at 10 µM (HOP-62) was -19.5% and the growth at 10 µM (HCT-15) was 67.9%. For the same compound, the growth at 10 µM (SW-620) was 45.9%.
